This is an account of results in ChEMBL document CHEMBL4229493, “Synthesis and anticancer activity studies of indolylisoxazoline analogues” (Bioorg Med Chem Lett, 2018).

Holding throughout (type): functional, cell-based
In assay [1] the test system is LNCaP C4-2. The assay can be described thus: Induction of ROS generation in human C4-2 cells at 10 uM after 48 hrs by H2-DCF-DA staining based inverted fluorescent microscopic method. The method in brief: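 C4-2 cells left untreated or exposed 48 h to compound at 10 μM. H2O2 (10 μM) was the positive control. Intracellular ROS was stained with DCFDA and fluorescence quantified.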

A further assay has as its system BXPC-3. The assay is described as follows: Growth inhibition of human BxPC3 cells after 48 hrs by MTT assay. Particulars: BXPC-3, 48 h. (In general: Formazan colour is commonly taken as a measure of viable cells.)
In another assay the test system is CWR22R. The assay is described as follows: Growth inhibition of human 22Rv1 cells after 48 hrs by MTT assay. As to conditions: 22Rv1, 48 h.
Another assay deals with PC-3. The assay is described as follows: Growth inhibition of human PC3 cells after 48 hrs by MTT assay. As to conditions: PC-3, 48 h.
For the next assay, the system named is MDA-MB-231. The assay is described as follows: Growth inhibition of human MDA-MB-231 cells after 48 hrs by MTT assay. Particulars: MDA-MB-231, 48 h.
The subject of the next assay is HEK293. The assay can be described thus: Growth inhibition of HEK293 cells after 48 hrs by MTT assay. Particulars: Homo sapiens, HEK293, 48 h.
The test system of assay [2] is LNCaP C4-2. The assay is described as follows: Growth inhibition of human C4-2 cells after 48 hrs by MTT assay. As to conditions: LNCaP C4-2, 48 h.
The subject of assay [3] is LNCaP C4-2. The assay is described as follows: Induction of apoptosis in human C4-2 cells assessed as nuclear fragmentation at 2.5 uM after 48 hrs by acridine orange/ethidium bromide staining based inverted fluorescent microscopic method. The method in brief:
(§1)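 C4-2 cells were incubated 48 h with compound, alongside untreated controls. They were then stained with acridine orange (live and dead cells) and ethidium bromide (dead cells only). Nuclear morphology was scored for red fragmented nuclei as apoptosis versus necrosis.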

Assay [4] has as its system LNCaP C4-2. The assay is described as follows: Induction of apoptosis in human C4-2 cells assessed as PARP cleavage at 2.5 uM after 48 hrs by Western blot analysis. For orientation: In western blotting, separated proteins are transferred to a membrane and probed.
The test system of assay [5] is LNCaP C4-2. The assay can be described thus: Induction of apoptosis in human C4-2 cells assessed as DNA fragmentation by measuring DNA ladder formation at 10 uM after 48 hrs by agarose gel electrophoresis method.
Assay [6] has as its system LNCaP C4-2. The assay is described as follows: Antimigratory activity against human C4-2 cells at 10 uM after 12 to 48 hrs by wound healing assay. The essentials:
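A scratch was made in a C4-2 monolayer. Cells were incubated further for 12, 24 and 48 h, then fixed and imaged to follow migration into the wound.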

Another assay relates to NCI-H460. The assay is described as follows: Antiproliferative activity against human NCI-H460 cells.
Assay [7] concerns LNCaP C4-2. The assay can be described thus: Induction of apoptosis in human C4-2 cells assessed as nuclear fragmentation at 3.5 uM after 48 hrs by acridine orange/ethidium bromide staining based inverted fluorescent microscopic method. The essentials: as §1
Assay [8] relates to LNCaP C4-2. The assay can be described thus: Induction of apoptosis in human C4-2 cells assessed as PARP cleavage at 3.5 uM after 48 hrs by Western blot analysis.
For a further assay, the system named is Prostatic carcinoma cell. The assay is described as follows: Cytotoxicity against human prostate cancer cells.

Activity calls are given as the source filed them. No cut-off for these calls is given here.

With `OO`, the result with LNCaP C4-2 [1] was Active.

What is called IC50 is the midpoint of a concentration-inhibition curve. High values mean a need for much substance, low ones inhibition by little substance. As for `COc1ccc2c(c1)c(C1CC(c3ccncc3)=NO1)cn2Cc1ccc(Cl)cc1` (stereo not given), the IC50 in the assay with BXPC-3 was > 100 µM; in the assay on CWR22R, 10.6 µM; in the assay with PC-3 it was 55.2 µM; in the assay with MDA-MB-231 it was 26 µM; in the assay with HEK293, 14.2 µM; in the assay with LNCaP C4-2 [2], > 100 µM.

Regarding `c1ccc2c(C3CC(c4ccc5c(c4)OCO5)=NO3)c[nH]c2c1` (stereo not given), the 50% inhibitory concentration (IC50) is 27 µM in the assay on BXPC-3; > 100 µM with CWR22R; > 100 µM in the assay on PC-3; 26.6 µM with MDA-MB-231; > 100 µM in the assay on HEK293; 15.8 µM with LNCaP C4-2 [2].

Consider `COc1cccc2c1C(=O)c1c(O)c3c(c(O)c1C2=O)C[C@@](O)(C(=O)CO)C[C@@H]3O[C@H]1C[C@H](N)[C@H](O)[C@H](C)O1` [DOXORUBICIN], for which the IC50 in the assay on BXPC-3 is 9.12 µM; in the assay on PC-3, 9.58 µM; in the assay on HEK293 it was 3.9 µM; with LNCaP C4-2 [2], 3.25 µM.

As to `Fc1ccc2c(C3CC(c4ccncc4)=NO3)c[nH]c2c1` (stereo not given), the IC50 in the assay on BXPC-3 turned out to be 9.5 µM; in the assay with CWR22R, 3.66 µM; in the assay on PC-3 it was 12.9 µM; with MDA-MB-231, 5 µM; with HEK293, 9.5 µM; with LNCaP C4-2 [2], 8 µM.

In the case of `COc1ccc2c(C3CC(c4ccncc4)=NO3)cn(Cc3ccc(Cl)cc3)c2c1` (stereo not given), the IC50 is > 100 µM in the assay on BXPC-3; 17.3 µM in the assay with CWR22R; 95.1 µM in the assay with PC-3; > 100 µM in the assay on MDA-MB-231; 37.2 µM with HEK293; > 100 µM in the assay on LNCaP C4-2 [2].

As for `COc1ccc2[nH]cc(C3CC(c4cc(OC)c(OC)c(OC)c4)=NO3)c2c1` (stereo not given), the IC50 is > 100 µM in the assay with BXPC-3; 11.3 µM in the assay with CWR22R; 42.6 µM in the assay with PC-3; 26 µM in the assay with MDA-MB-231; 45.4 µM in the assay on HEK293; 71.2 µM with LNCaP C4-2 [2].

Regarding `COc1cc(C2=NOC(c3c[nH]c4ccccc34)C2)cc(OC)c1OC` (stereo not given), the IC50 in the assay with BXPC-3 is 13.5 µM; with CWR22R it was 4.51 µM; in the assay on PC-3, 15.5 µM; in the assay with MDA-MB-231 it was 11.7 µM; in the assay with HEK293 it was 5 µM; in the assay with LNCaP C4-2 [2], 5 µM.

Regarding `Clc1ccc(Cn2cc(C3CC(c4ccncc4)=NO3)c3ccccc32)cc1` (stereo not given), the IC50 in the assay on BXPC-3 is > 100 µM; in the assay with CWR22R, 9.6 µM; in the assay on PC-3 it was 25.7 µM; in the assay on MDA-MB-231, 13.7 µM; with HEK293 it was 10.2 µM; in the assay with LNCaP C4-2 [2] it was 11.4 µM.

Turning to `Cc1c(C2CC(c3ccncc3)=NO2)c2ccccc2n1Cc1ccc(Cl)cc1` (stereo not given), the result with LNCaP C4-2 [1] was inactive. For the same molecule, the result in the assay with LNCaP C4-2 [3], with LNCaP C4-2 [4], with LNCaP C4-2 [5] and in the assay on LNCaP C4-2 [6] was Active. Besides, the IC50 was found to be 13.5 µM in the assay with BXPC-3; 8.33 µM in the assay with CWR22R; 11.2 µM with PC-3; 6.66 µM in the assay on MDA-MB-231; 2.5 µM in the assay on HEK293; 2.5 µM with LNCaP C4-2 [2].

`COc1ccc(C2=NOC(c3c[nH]c4ccccc34)C2)cc1OC` (stereo not given): the IC50 in the assay with BXPC-3 was > 100 µM; in the assay on CWR22R, 16.7 µM; with PC-3, 70.1 µM; with MDA-MB-231, > 100 µM; in the assay with HEK293, > 100 µM; in the assay on LNCaP C4-2 [2], 65.5 µM.

As for `COc1cc(-c2cnc(-c3ccc4c(ccn4C)c3)o2)cc(OC)c1OC`, inhibition with NCI-H460 was half-maximal at 0.0062 µM (IC50).

For `Cc1[nH]c2ccccc2c1C1CC(c2ccncc2)=NO1` (stereo not given), the IC50 with BXPC-3 is 95.5 µM; in the assay on CWR22R it was 17.3 µM; in the assay with PC-3, 21.2 µM; in the assay on MDA-MB-231, 26.6 µM; with HEK293, > 100 µM; in the assay with LNCaP C4-2 [2], 45.1 µM.

Consider `COc1ccc2c(C3CC(c4ccncc4)=NO3)c[nH]c2c1` (stereo not given), for which the outcome in the assay on LNCaP C4-2 [1] was inactive. The outcome in the assay on LNCaP C4-2 [7], in the assay on LNCaP C4-2 [5], in the assay on LNCaP C4-2 [8] and in the assay on LNCaP C4-2 [6] was Active. Also, the IC50 in the assay on BXPC-3 worked out at 9.5 µM; with CWR22R it was 16.3 µM; in the assay with PC-3, 10.5 µM; in the assay on MDA-MB-231, 7.38 µM; with HEK293, 4.16 µM; with LNCaP C4-2 [2] it was 3.5 µM.

Consider `c1ccc2c(C3CC(c4ccncc4)=NO3)c[nH]c2c1` (stereo not given), for which the IC50 is 30.5 µM with BXPC-3; > 100 µM in the assay on CWR22R; > 100 µM in the assay with PC-3; 19.7 µM in the assay with MDA-MB-231; > 100 µM in the assay on HEK293; 12.8 µM in the assay with LNCaP C4-2 [2].

As for `COc1ccc2[nH]cc(C3CC(c4ccncc4)=NO3)c2c1` (stereo not given), the IC50 in the assay with BXPC-3 was 68.5 µM; with CWR22R, 35.5 µM; in the assay with PC-3, > 100 µM; with MDA-MB-231 it was > 100 µM; with HEK293 it was > 100 µM; with LNCaP C4-2 [2], > 100 µM.

The molecule `COc1cc(-c2nnc(-c3cn(C)c4ccccc34)[nH]2)cc(OC)c1OC` returned an IC50 in the assay with Prostatic carcinoma cell of 0.8 µM.
